# Published values collected from several papers.
# Each line is one published result; the experiments were not run side by side.
# PFF0160c: Dihydroorotate dehydrogenase (quinone), mitochondrial (PFF0160c, Plasmodium falciparum, UniProt Q08210)
# OPRK1: Kappa-type opioid receptor (OPRK1, Homo sapiens, UniProt P41145)
# CNR1: Cannabinoid receptor 1 (CNR1, Homo sapiens, UniProt P21554)
SMILES,target,read-out,action,method,setting,endpoint,value
CCNC(=O)c1nn(C)c(Cc2ccc(C(F)(F)F)nc2)c1C,PFF0160c,enzyme activity,inhibitor,,,IC50,5200 nM
CNC(=O)c1ccc(-c2cnn3ccc(C(=O)N(C)c4ccc(Cl)c(C(=O)O)c4)cc23)cc1,"Serine/threonine-protein kinase WNK1 (WNK1, Homo sapiens, UniProt Q9H4A3)",enzyme activity,inhibitor,,,IC50,> 30000 nM
NC(=O)c1ccc(C(=O)N[C@H]2CC[C@@]3(O)[C@H]4Cc5ccc(O)c6c5[C@@]3(CCN4CC3CC3)[C@H]2O6)s1,OPRK1,ligand displacement,,radioligand,cell membranes,Ki,1.91 nM
CCn1ccc2c(Cc3ccc(C(F)(F)F)nc3)n(C)nc2c1=O,PFF0160c,enzyme activity,inhibitor,,,IC50,1580 nM
CCCCCn1c(O)c(N=NC(=O)c2ccccc2)c2ccccc21,CNR1,β-arrestin recruitment,agonist,,,EC50,780 nM
O=C(N[C@H]1CC[C@@]2(O)[C@H]3Cc4ccc(O)c5c4[C@@]2(CCN3CC2CC2)[C@H]1O5)c1ccc(F)s1,OPRK1,ligand displacement,,radioligand,cell membranes,Ki,2.2 nM
Brc1ccc2c(c1)C(c1ccccn1)=NCc1c(-c3cnco3)ncn1-2,OPRK1,ligand displacement,,radioligand,,Ki,2100 nM
CCCCCc1cc(O)c2c(c1)OC(C)(C)c1ccc(C)cc1-2,CNR1,cell-free assay,,,,Ki,285 nM
CC[C@@](O)(c1ccc(F)c(Cl)c1)c1c2ccn(C3CC3)c(=O)c2nn1C,PFF0160c,enzyme activity,inhibitor,,,IC50,6.31 nM
NS(=O)(=O)c1ccc(C(=O)N[C@H]2CC[C@@]3(O)[C@H]4Cc5ccc(O)c6c5[C@@]3(CCN4CC3CC3)[C@H]2O6)s1,OPRK1,ligand displacement,,radioligand,cell membranes,Ki,3.93 nM
Cn1nc2c(=O)n(C3CC3)ncc2c1[C@](O)(c1ccc(C(F)(F)F)c(Cl)c1)C(F)(F)F,PFF0160c,enzyme activity,inhibitor,,,IC50,7.94 nM
COC(=O)[C@@H](NC(=O)c1nn(Cc2ccc(F)cc2)c2ccccc12)C(C)C,CNR1,G protein activation,agonist,,,EC50,~4 nM
Cc1ccc(C(=O)N[C@H]2CC[C@@]3(O)[C@H]4Cc5ccc(O)c6c5[C@@]3(CCN4CC3CC3)[C@H]2O6)s1,OPRK1,ligand displacement,,radioligand,cell membranes,Ki,1.67 nM
Cn1nc2c(=O)n(C3CC3)cnc2c1[C@](O)(c1cnc(C(F)(F)F)c(Cl)c1)C1CC1,PFF0160c,enzyme activity,inhibitor,,,IC50,20 nM
O=C(N=Nc1c(O)n(CCCCCF)c2ccccc12)c1ccccc1,CNR1,ligand displacement,,radioligand,cell membranes,Ki,2240 nM
